Laboratory results: ChEMBL document CHEMBL3739417, “Synthesis and biological evaluation of novel 4,5-disubstituted 2H-1,2,3-triazoles as cis-constrained analogues of combretastatin A-4” (2015)

What was measured:
Format in all cases: functional
CCRF-CEM = experiment: Growth inhibition of human CCRF-CEM cells after 48 hrs by sulforhodamine B assay
Summary of the method: (§1)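 NCI-60 panel screen by SRB assay (Rubinstein method). Percentage growth taken from optical density of SRB colour, read before and 48 hrs after exposure to compound or vehicle control. All analogues first screened at 10^-5 M. Analogues giving 60% growth inhibition at that level in at least eight lines then went to a five-concentration dose-response study.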

[1] = Growth inhibition of human COLO205 cells after 48 hrs by sulforhodamine B assay; conditions: COLO 205, 48 h; summary of the method: as §1
786-0 = experiment: Growth inhibition of human 786-0 cells after 48 hrs by sulforhodamine B assay; conditions: 786-0, 48 h; summary of the method: as §1
KM12 = experiment: Growth inhibition of human KM12 cells after 48 hrs by sulforhodamine B assay; conditions: KM12, 48 h; summary of the method: as §1
NCI-H23 = experiment: Growth inhibition of human NCI-H23 cells after 48 hrs by sulforhodamine B assay; conditions: NCI-H23, 48 h; summary of the method: as §1
[2] = Growth inhibition of human PC3 cells after 48 hrs by sulforhodamine B assay; conditions: PC-3, 48 h; summary of the method: as §1
MDA-MB-231 = experiment: Growth inhibition of human MDA-MB-231 cells after 48 hrs by sulforhodamine B assay; conditions: MDA-MB-231, 48 h; summary of the method: as §1
[3] = Growth inhibition of human SKOV3 cells after 48 hrs by sulforhodamine B assay; conditions: SK-OV-3, 48 h; summary of the method: as §1
[4] = Growth inhibition of human OVCAR3 cells after 48 hrs by sulforhodamine B assay; conditions: OVCAR-3, 48 h
Summary of the method: (§2)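 NCI-60 sulforhodamine B screen. Compounds were first tested at a single dose of 10⁻⁵ M; hits, defined as ≥60% growth inhibition in at least eight lines, went on to a five-concentration dose–response. SRB optical density was read before and 48 h after exposure to compound or vehicle. Percentage growth was calculated from OD.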

[5] = Growth inhibition of human HOP62 cells after 48 hrs by sulforhodamine B assay; conditions: HOP-62, 48 h; summary of the method: as §1
[6] = Growth inhibition of human HL-60(TB) cells after 48 hrs by sulforhodamine B assay; conditions: HL-60, 48 h; summary of the method: as §1
SK-MEL-2 = experiment: Growth inhibition of human SK-MEL-2 cells after 48 hrs by sulforhodamine B assay; conditions: SK-MEL-2, 48 h; summary of the method: as §1
A498 = experiment: Growth inhibition of human A498 cells after 48 hrs by sulforhodamine B assay; conditions: A498, 48 h; summary of the method: as §2
A549 = experiment: Growth inhibition of human A549/ATCC cells after 48 hrs by sulforhodamine B assay; conditions: A549, 48 h; summary of the method: as §1
[7] = Growth inhibition of human MOLT4 cells after 48 hrs by sulforhodamine B assay; conditions: MOLT-4, 48 h; summary of the method: as §1
SK-MEL-5 = experiment: Growth inhibition of human SK-MEL-5 cells after 48 hrs by sulforhodamine B assay; conditions: SK-MEL-5, 48 h; summary of the method: as §1
SR = experiment: Growth inhibition of human SR cells after 48 hrs by sulforhodamine B assay; summary of the method: as §1
[8] = Growth inhibition of human HCT15 cells after 48 hrs by sulforhodamine B assay; conditions: HCT-15, 48 h; summary of the method: as §1
[9] = Growth inhibition of human SF268 cells after 48 hrs by sulforhodamine B assay; conditions: SF-268, 48 h; summary of the method: as §1
ACHN = experiment: Growth inhibition of human ACHN cells after 48 hrs by sulforhodamine B assay; summary of the method: as §1
K562 = experiment: Growth inhibition of human K562 cells after 48 hrs by sulforhodamine B assay; conditions: K562, 48 h; summary of the method: as §1
[10] = Growth inhibition of human SNB75 cells after 48 hrs by sulforhodamine B assay; conditions: SNB-75, 48 h; summary of the method: as §1
[11] = Growth inhibition of human SW620 cells after 48 hrs by sulforhodamine B assay; conditions: SW-620, 48 h; summary of the method: as §1
[12] = Growth inhibition of human IGROV1 cells after 48 hrs by sulforhodamine B assay; conditions: IGROV-1, 48 h; summary of the method: as §1
[13] = Growth inhibition of human RPMI8226 cells after 48 hrs by sulforhodamine B assay; conditions: RPMI-8226, 48 h; summary of the method: as §1
[14] = Growth inhibition of human NCI-ADR-RES cells after 48 hrs by sulforhodamine B assay; summary of the method: as §1
CAKI-1 = experiment: Growth inhibition of human CAKI-1 cells after 48 hrs by sulforhodamine B assay; conditions: CAKI-1, 48 h; summary of the method: as §1
HT-29 = experiment: Growth inhibition of human HT-29 cells after 48 hrs by sulforhodamine B assay; conditions: HT-29, 48 h; summary of the method: as §1
MDA-MB-468 = experiment: Growth inhibition of human MDA-MB-468 cells after 48 hrs by sulforhodamine B assay; conditions: MDA-MB-468, 48 h; summary of the method: as §1
[15] = Growth inhibition of human HCC2998 cells after 48 hrs by sulforhodamine B assay; conditions: HCC 2998, 48 h; summary of the method: as §1
[16] = Growth inhibition of human HCT116 cells after 48 hrs by sulforhodamine B assay; conditions: HCT-116, 48 h; summary of the method: as §1
[17] = Growth inhibition of human HOP92 cells after 48 hrs by sulforhodamine B assay; conditions: HOP-92, 48 h; summary of the method: as §1
[18] = Growth inhibition of human LOXIMVI cells after 48 hrs by sulforhodamine B assay; conditions: LOX IMVI; summary of the method: as §1
NCI-H460 = experiment: Growth inhibition of human NCI-H460 cells after 48 hrs by sulforhodamine B assay; conditions: NCI-H460, 48 h; summary of the method: as §1
U-251 = experiment: Growth inhibition of human U251 cells after 48 hrs by sulforhodamine B assay; conditions: U-251, 48 h; summary of the method: as §1
[19] = Growth inhibition of human SF295 cells after 48 hrs by sulforhodamine B assay; conditions: SF-295, 48 h; summary of the method: as §1
MCF7 = experiment: Growth inhibition of human MCF7 cells after 48 hrs by sulforhodamine B assay; conditions: MCF7, 48 h; summary of the method: as §1
[20] = read-out: LD50 (the source's name)

COc1cc(-c2n[nH]nc2-c2ccc3ccccc3n2)cc(OC)c1OC
GI50 (CCRF-CEM): 0.037 µM | LC50 (concentration killing 50% of cells) (CCRF-CEM; read-out: LD50): > 100 µM | GI50 [1]: 0.228 µM | CC50 [1, 20]: > 100 µM | GI50 (786-0): 0.043 µM | LC50 (concentration killing 50% of cells) (786-0; read-out: LD50): > 100 µM | GI50 (KM12): 0.035 µM | LC50 (concentration killing 50% of cells) (KM12; read-out: LD50): > 100 µM | GI50 (NCI-H23): 0.065 µM | LC50 (concentration giving 50% cell kill) (NCI-H23; read-out: LD50): > 100 µM | GI50 [2]: 0.046 µM | CC50 [2, 20]: > 100 µM | GI50 (MDA-MB-231): 0.094 µM | CC50 (MDA-MB-231; [20]): > 100 µM | GI50 [3]: 0.075 µM | LC50 (concentration killing 50% of cells) ([3]; read-out: LD50): > 100 µM | GI50 [4]: 0.011 µM | LC50 (concentration giving 50% net cell kill) ([4]; read-out: LD50): > 100 µM | GI50 [5]: 0.047 µM | LC50 (concentration killing 50% of cells) ([5]; read-out: LD50): > 100 µM | GI50 [6]: 0.03 µM | CC50 [6, 20]: > 100 µM | GI50 (SK-MEL-2): 0.027 µM | CC50 (SK-MEL-2; [20]): > 100 µM | GI50 (A498): 0.033 µM | LC50 (50% net cell kill) (A498; read-out: LD50): > 100 µM | GI50 (A549): 0.054 µM | CC50 (A549; [20]): > 100 µM | GI50 [7]: 0.068 µM | CC50 [7, 20]: > 100 µM | GI50 (SK-MEL-5): 0.013 µM | CC50 (SK-MEL-5; [20]): > 100 µM | GI50 (SR): 0.021 µM | LC50 (concentration giving 50% net cell kill) (SR; read-out: LD50): > 100 µM | GI50 [8]: 0.037 µM | CC50 [8, 20]: > 100 µM | GI50 [9]: 0.503 µM | CC50 [9, 20]: > 100 µM | GI50 (ACHN): 0.081 µM | CC50 (ACHN; [20]): > 100 µM | GI50 (K562): 0.026 µM | CC50 (K562; [20]): > 100 µM | GI50 [10]: 0.016 µM | CC50 [10, 20]: > 100 µM | GI50 [11]: 0.041 µM | LD50 (concentration killing 50% of cells) [11]: > 100 µM | GI50 [12]: 0.065 µM | CC50 [12, 20]: > 100 µM | GI50 [13]: 0.037 µM | CC50 [13, 20]: > 100 µM | GI50 [14]: 0.023 µM | CC50 [14, 20]: > 100 µM | GI50 (CAKI-1): 0.043 µM | CC50 (CAKI-1; [20]): > 100 µM | GI50 (HT-29): 0.214 µM | LC50 (concentration killing 50% of cells) (HT-29; read-out: LD50): > 100 µM | GI50 (MDA-MB-468): 0.035 µM | CC50 (MDA-MB-468; [20]): > 100 µM | GI50 [15]: 0.23 µM | CC50 [15, 20]: > 100 µM | GI50 [16]: 0.04 µM | CC50 [16, 20]: > 100 µM | GI50 [17]: 0.099 µM | CC50 [17, 20]: > 100 µM | GI50 [18]: 0.065 µM | CC50 [18, 20]: > 100 µM | GI50 (NCI-H460): 0.038 µM | CC50 (NCI-H460; [20]): > 100 µM | GI50 (U-251): 0.037 µM | CC50 (U-251; [20]): > 100 µM | GI50 [19]: 0.014 µM | CC50 [19, 20]: > 100 µM | GI50 (MCF7): 0.027 µM | CC50 (MCF7; [20]): > 100 µM
